As a reminder, the TGI is the concentration giving total growth inhibition. The term LC50 denotes the concentration that kills 50% of the test population. A lower LC50 goes with greater toxicity. The term GI50 denotes the concentration giving 50% growth inhibition. Read a low GI50 as more potent growth inhibition.

Results on 5 compounds are retold here after ChEMBL document CHEMBL1127326, “Antitumor agents. 148. Synthesis and biological evaluation of novel 4 beta-amino derivatives of etoposide with better pharmacological profiles” (1994).

Test [1] deals with DNA topoisomerase II (Homo sapiens) (UniProt P11388+Q02880). Briefly: 50% inhibition of human DNA topoisomerase II. It is filed as protein assay.
For another test, the system named is Nucleic Acid. The test can be described thus: Percentage inhibition of cellular protein-DNA complex formation. It is filed as functional. Particulars: Homo sapiens.
Test [2] has as its system KB. Briefly: Cytotoxicity against KB cells after a 3 day incubation. The format is functional, Homo sapiens. Particulars: read-out: ID50 (the source's name). The method, boiled down:
(§1)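 KB cells (parental ATCC line and resistant variants) exposed to drug at five concentrations […] for 3 days. ID50 is the concentration giving 50% reduction in cell number, derived from the degree of inhibition at the five concentrations.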

Test [3] deals with Tumor Cell line. The test can be described thus: Drug concentration required to inhibit total cell growth. It is filed as functional, Homo sapiens. Particulars: read-out: Log TGI (converted). Summed up:
(§2)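 NCI panel of 54 human tumor lines from eight cancer types, mostly seeded at 20 000 cells/well. Cells were preincubated 24 h without drug, then exposed to five 10-fold dilutions for 48 h, fixed and stained with sulforhodamine B, and read spectrophotometrically. Versus control, GI50 (50% growth inhibition), TGI (0% growth) and LC50 (−50% growth) were calculated; mean graph midpoints average all lines.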

The test system of test [4] is Tumor Cell line. The test can be described thus: Drug concentration required to cause 50% cell death. It is filed as functional, Homo sapiens. Summed up: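 NCI in vitro panel of 54 human tumor cell lines from eight cancer types, mostly seeded at 20 000 cells/well and preincubated 24 h without drug. Five 10-fold dilutions were then added for a further 48 h. Cells were fixed in situ and stained with sulforhodamine B, and bound dye was read spectrophotometrically. LC50 (−50% growth versus control) was taken from five-point dose-response curves and reported as the log10 mean-graph midpoint across lines.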

The subject of test [5] is Tumor Cell line. The test can be described thus: Drug molar concentration required to inhibit 50% of human tumor cell growth. It is filed as functional. Summed up:
as §2

The test system of test [6] is Tumor Cell line. The test can be described thus: Inhibition of human tumor cell growth. It is filed as functional. The method, boiled down:
as §2

The subject of test [7] is KB. Briefly: 50% reduction in the number of KB V20C resistant variant. The format is functional, Homo sapiens. Particulars: Homo sapiens, KB; read-out: ID50 (the source's name). The method, boiled down:
as §1

The subject of test [8] is KB. The test can be described thus: 50% reduction in the number of KB ATCC cells. The following applies: Homo sapiens, read-out: ID50 (the source's name). The format is functional. The method, boiled down:
as §1

Test [9] concerns KB. Briefly: 50% reduction in the number of KB 7D (topoisomerase II, aMDR) resistant variant. Particulars: Homo sapiens, KB; read-out: ID50 (the source's name). The format is functional, Homo sapiens. Summed up: as §1
The test system of test [10] is Tumor Cell line. Briefly: 50% of human tumor cell growth. The format is functional. The method, boiled down:
as §2

Values joined by “and” are separate entries in the source; they are usually repeats but may differ in a detail not shown here. Identical values can stand only once.

Take `COc1cc([C@@H]2c3cc4c(cc3[C@@H](NCCN(C)C)[C@H]3COC(=O)[C@H]23)OCO4)cc(OC)c1O`: the ID50 in test [1] turned out to be 25000 nM. Moreover, in the test with Nucleic Acid, the Complex formation was 203% and 183%.
In the case of `COc1cc([C@@H]2c3cc4c(cc3[C@@H](NCCCN(C)C)[C@H]3COC(=O)[C@H]23)OCO4)cc(OC)c1O`, the IC50 in the test on KB [2] was found to be 1150 nM. The TGI with Tumor Cell line [3] (Homo sapiens, Tumor Cell line) was 2820 nM. Moreover, the LC50 in the test with Tumor Cell line [4] (Homo sapiens, Tumor Cell line) was 13500 nM. The same compound showed a GI50 in the test on Tumor Cell line [5] (Homo sapiens, Tumor Cell line) of 550 nM.
On to `COc1cc([C@@H]2c3cc4c(cc3[C@@H](NCCN3CCOCC3)[C@H]3COC(=O)[C@H]23)OCO4)cc(OC)c1O`, for which the IC50 with KB [2] turned out to be 2000 nM. In addition, the TGI with Tumor Cell line [3] is 11500 nM. The GI50 with Tumor Cell line [5] is 1820 nM.
`COc1cc([C@@H]2c3cc4c(cc3[C@@H](O[C@@H]3O[C@@H]5CO[C@@H](C)O[C@H]5[C@H](O)[C@H]3O)[C@H]3COC(=O)[C@H]23)OCO4)cc(OC)c1O` [ETOPOSIDE] had a GI50 in the test on Tumor Cell line [6] of 83200 nM. Also, the IC50 in the test on KB [7] came out at 2300 nM; in the test on KB [2] (Homo sapiens, KB, 72 h), 200 nM; in the test with KB [8], 320 nM; in the test with KB [9], 18000 nM. Also, the Complex formation in the test with Nucleic Acid stood at 100%.
Take `COc1cc([C@@H]2c3cc4c(cc3[C@@H](NCCN3CCCCC3)[C@H]3COC(=O)[C@H]23)OCO4)cc(OC)c1O`: in the test with KB [2], the IC50 was found to be 1400 nM. In addition, in the test with Tumor Cell line [3], the TGI was 3310 nM. In the test on Tumor Cell line [4], this compound had an LC50 of 30900 nM. Besides, it took 372 nM to inhibit growth in the test with Tumor Cell line [10] by half (GI50).
